{"data": "Measurements gathered from unrelated publications", "target": "Serine/threonine-protein kinase PAK 5 (PAK5, Homo sapiens, UniProt Q9P286)"}
{"Compound": "O=C(Nc1c[nH]nc1C(=O)NC1CCNCC1)c1cc(F)cc(F)c1", "effect on": "binding", "method": "competition with immobilised ligand", "tested at": "1 µM", "remaining binding": "100%"}
{"Compound": "COc1cnc(Nc2cccc(S(N)(=O)=O)c2)nc1N1CCN(c2ccccc2)C(=O)C1", "effect on": "binding", "method": "competition with immobilised ligand", "tested at": "1 µM", "remaining binding": "82%"}
{"Compound": "N[C@H]1CCN(c2nccc(-c3cnn4ncccc34)n2)C1", "effect on": "binding", "tested at": "1 µM", "remaining binding": "100%"}
{"Compound": "FC(F)(F)Oc1cccc(-c2cnc3ccc(-c4ccncc4)nn23)c1", "effect on": "cell-free assay", "method": "competition with immobilised ligand", "tested at": "5 µM", "remaining binding": "43%"}
{"Compound": "CCN1CCN(Cc2ccc(C(=O)Nc3ccc(C)c(Oc4ccc5c(c4)CC(=O)N5)c3)cc2C(F)(F)F)CC1", "effect on": "binding", "method": "competition with immobilised ligand", "tested at": "1 µM", "remaining binding": "86%"}
{"Compound": "C[C@@H]1CN(c2cc(-c3n[nH]c4ccc(OC5(C)CC5)cc34)ncn2)C[C@H](C)O1", "effect on": "cell-free assay", "method": "competition with immobilised ligand", "tested at": "0.1 µM", "remaining binding": "86%"}
{"Compound": "CNC(=O)[C@@H]1CC[C@@H](n2c(-c3ccc4cnccc4c3)nc3ccc(C(=O)NCc4cccc(C(N)=O)c4)cc32)C1", "effect on": "binding", "method": "competition with immobilised ligand", "tested at": "1 µM", "remaining binding": "100%"}
{"Compound": "O=C(c1ccc(Nc2ncc(Cl)c(-c3cc4ccccc4s3)n2)cc1)N1CCC(N2CCCC2)CC1", "effect on": "binding", "method": "competition with immobilised ligand", "tested at": "1 µM", "remaining binding": "77%"}
{"Compound": "C[C@@H]1CCN(c2nccc(-c3cnn4ncccc34)n2)C1", "effect on": "binding", "tested at": "1 µM", "remaining binding": "90%"}
{"Compound": "O=C(c1ccc(Nc2nccc(-c3cc4ccccc4s3)n2)cc1)N1CCC(N2CCCC2)CC1", "effect on": "binding", "method": "competition with immobilised ligand", "tested at": "1 µM", "remaining binding": "79%"}
{"Compound": "CN(C)c1ncc(F)c(-c2cnn3ncccc23)n1", "effect on": "binding", "tested at": "1 µM", "remaining binding": "76%"}
{"Compound": "O=C(NCCCC1CCCCC1)c1ccc(CNC(=O)c2cnn(-c3ccccc3)c2C(F)(F)F)cc1", "effect on": "cell-free assay", "method": "competition with immobilised ligand", "tested at": "0.1 µM", "remaining binding": "100%"}
{"Compound": "Cc1cnn2ncc(-c3ccnc(N(C)C)n3)c2c1", "effect on": "binding", "tested at": "1 µM", "remaining binding": "0%"}
{"Compound": "C[C@@]1(Cc2ccc(C#N)cc2)C(=O)N(c2cc(Cl)cc(Cl)c2)c2ncc(C(=O)NC3(c4nc(C5CCC5)no4)CC3)n21", "effect on": "cell-free assay", "method": "competition with immobilised ligand", "tested at": "1 µM", "remaining binding": "100%"}
{"Compound": "CN(C)c1nccc(-c2cnn3ncccc23)n1", "effect on": "binding", "tested at": "1 µM", "remaining binding": "92%"}
{"Compound": "CS(=O)(=O)c1cc(C2(NC(=O)c3cncc4c3cnn4-c3ccc(F)cc3)CC2)ccn1", "effect on": "cell-free assay", "method": "competition with immobilised ligand", "tested at": "1 µM", "remaining binding": "100%"}
{"Compound": "O=C(c1ccc(Nc2ncc(Cl)c(-c3ccc(Cl)s3)n2)cc1)N1CCC(N2CCCC2)CC1", "effect on": "binding", "method": "competition with immobilised ligand", "tested at": "1 µM", "remaining binding": "58%"}
{"Compound": "CNCc1ccccc1-c1csc([C@H](C)Nc2nc(C)nc3cc(OC)c(OC)cc23)c1", "effect on": "cell-free assay", "method": "competition with immobilised ligand", "tested at": "1 µM", "remaining binding": "100%"}
{"Compound": "CN(CCCC(F)(F)F)c1nccc(-c2cnn3ncccc23)n1", "effect on": "binding", "tested at": "1 µM", "remaining binding": "100%"}
{"Compound": "c1cncc(-c2cccc(Nc3nccc(NC4CCCCC4)n3)c2)c1", "effect on": "binding", "method": "competition with immobilised ligand", "tested at": "10 µM", "remaining binding": "76%"}
{"Compound": "CN(C)CC#Cc1ccc(OCCCc2sc(N3CCc4cccc(C(=O)Nc5nc6ccccc6s5)c4C3)nc2C(=O)O)c(F)c1", "effect on": "cell-free assay", "method": "competition with immobilised ligand", "tested at": "1 µM", "remaining binding": "91%"}
